Most compounds without a hit are left out; they make up all but 2.3% or so of the library.
TRPC4 block = inhibitors of mouse TRPC4 channel, primary screen, Fluo4 calcium, HEK293 TRPC4beta/mu-opioid cells; B-score at 10 µM; DAMGO-evoked Fluo4 calcium flux; active compounds read low; 300,000 compounds, 0.39% hits; Short transient receptor potential channel 4 (Mus musculus), Q9QUQ5;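 active = B-score over 3 SD under the library average, no early fluorescence shift, positive overall ratio signal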
Target sequence (Q9QUQ5 whole entry, looked up): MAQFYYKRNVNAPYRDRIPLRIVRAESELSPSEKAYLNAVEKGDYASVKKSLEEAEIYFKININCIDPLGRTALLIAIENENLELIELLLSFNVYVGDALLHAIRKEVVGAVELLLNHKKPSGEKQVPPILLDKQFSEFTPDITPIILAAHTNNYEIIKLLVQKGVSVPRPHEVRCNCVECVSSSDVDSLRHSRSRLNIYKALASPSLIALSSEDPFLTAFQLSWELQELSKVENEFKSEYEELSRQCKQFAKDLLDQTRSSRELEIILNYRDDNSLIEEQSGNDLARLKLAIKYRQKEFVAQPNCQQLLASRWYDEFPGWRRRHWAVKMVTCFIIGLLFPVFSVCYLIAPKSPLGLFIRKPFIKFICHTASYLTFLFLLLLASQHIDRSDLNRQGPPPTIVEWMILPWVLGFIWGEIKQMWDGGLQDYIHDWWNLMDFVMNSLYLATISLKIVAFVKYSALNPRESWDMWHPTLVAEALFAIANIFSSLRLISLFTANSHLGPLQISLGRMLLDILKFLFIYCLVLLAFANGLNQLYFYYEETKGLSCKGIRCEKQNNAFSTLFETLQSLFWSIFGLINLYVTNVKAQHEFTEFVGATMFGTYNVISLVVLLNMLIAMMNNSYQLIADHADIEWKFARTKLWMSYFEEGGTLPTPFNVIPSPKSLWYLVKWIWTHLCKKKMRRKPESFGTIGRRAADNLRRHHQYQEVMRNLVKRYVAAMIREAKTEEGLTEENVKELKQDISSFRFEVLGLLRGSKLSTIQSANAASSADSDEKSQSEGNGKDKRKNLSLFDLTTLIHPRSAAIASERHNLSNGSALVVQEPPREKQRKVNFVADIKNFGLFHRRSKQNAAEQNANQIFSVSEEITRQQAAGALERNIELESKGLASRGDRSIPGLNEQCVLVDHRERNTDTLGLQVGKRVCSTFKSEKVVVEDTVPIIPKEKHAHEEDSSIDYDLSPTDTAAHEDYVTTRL
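Test system – stable TRPC4beta/mu-opioid receptor HEK293 cells · Probe or stimulus – DAMGO, a submaximal dose followed by a maximal one · Dosing – one concentration per compound · Signal – Fluo4 calcium fluorescence by kinetic imaging, 5 s 1 Hz baseline · Evaluation – per-well B score of integrated baseline-normalized Fluo4 ratio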
TRPC6 inh = mouse TRPC6 channel inhibitors, primary screen, cell-based, HEK293, membrane potential dye. Short transient receptor potential channel 6 (Mus musculus), Q61143. ACh-evoked depolarization; active compounds read low. B-score at 10 µM. 310,000 compounds, 1.1% hits;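 active = B-score under library mean minus 3 SD, initial fluorescence not abnormally high, positive integrated signal ratio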;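 also: B-score derived from integrated fluorescence ratio over the kinetic read; more negative B-score means stronger inhibition of depolarization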
TRPC4 agonist = activators of mouse TRPC4 channel, primary screen, Fluo4 calcium, HEK293 TRPC4beta/mu-opioid cells. Short transient receptor potential channel 4 (Mus musculus), Q9QUQ5. Fluo4 calcium fluorescence; active compounds read high. B-score at 10 µM. 310,000 compounds, 0.49% hits. AID 2237, 2010;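 active = B-score above 5 SD of library B-scores, and initial fluorescence ratio not above library mean plus 5 SD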;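 also: positive B-score marks a calcium rise read as TRPC4 activation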
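system = HEK293 cells stably co-expressing mouse TRPC4beta and mu-opioid receptor | schedule = Fluo4 dye loading 45 min at room temperature, 110 s recording | measure = B-scored integrated calcium fluorescence ratio | signal = Fluo4 calcium-sensitive dye fluorescence, kinetic, 1 Hz baseline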
TRPC6 act = mouse TRPC6 channel activators, primary screen, cell-based, HEK293, membrane potential dye; HEK293-TRPC6 membrane potential dye fluorescence; active compounds read high; 310,000 compounds, 0.13% hits; B-score at 10 µM;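 active = B-score of the integrated fluorescence ratio above library mean plus 3 SD, and starting fluorescence ratio within library mean plus 5 SD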;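 also: higher score means more depolarization so channel activation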
TRPC4 potent = positive allosteric modulators of TRPC4, primary screen, cell-based, mouse TRPC4beta, HEK293 mu-opioid, Fluo-4 calcium; Short transient receptor potential channel 4 (Mus musculus), Q9QUQ5; DAMGO EC20, Fluo-4 Ca2+ flux; active compounds read high; B-score at 10 µM; 310,000 compounds, 0.42% hits; AID 2227, 2009;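 active = B-score of calcium response area above 5 SD of library B-scores, with initial fluorescence ratio within 5 SD of library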
TRPC4 spec 2 = mouse TRPC4 off-target activity of TRPC6 inhibitors, second screen; HEK293 TRPC4/MOR, membrane potential dye fluorescence; channel activated by saturating DAMGO dose; inhibition, % at 10 µM; shares compounds with TRPC6 inh; 920 compounds, 42% hits;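 active = compounds whose fluorescence signal differed from control wells by over 3 SD, either direction, in both duplicate plates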
TRPC4 spec = mouse TRPC4 modulation by TRPC6 hits, confirmation, selectivity assay for TRPC6 inhibitor project, cell-based, HEK293 TRPC4/mu-opioid, membrane potential dye. AID 2777, 2010. membrane potential fluorescence. activity change, negative = inhibition, % at 10 µM. shares compounds with TRPC6 inh. 920 compounds, 61% hits;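 active = rise or fall in signal beyond 3 SD of buffer-only wells in both replicate plates, either sign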;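 also: integrated kinetic ratio of fluorescence range over baseline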
HEK293 MPD ctr 2-1 = nonspecific membrane potential effects, parental HEK293, confirmation, counter-screen for TRPC6 inhibitor project, cell-based, second counter screen; shares compounds with TRPC6 inh; parental HEK293 membrane potential dye fluorescence; maximal acetylcholine challenge after compound addition; signal change vs control, % at 10 µM; 920 compounds, 31% hits; AID 2779, 2010;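 active = membrane potential signal moving either way by over 3 SD of the maximum-effect control, in both duplicate plates, meaning non-specific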
HEK293 MPD ctr-1 = membrane potential modulation in parental HEK293, confirmation, counter-screen for TRPC6 inhibitor project, cell-based. shares compounds with TRPC6 inh. parental HEK293 membrane potential dye fluorescence. membrane potential signal change, % at 10 µM. 920 compounds, 60% hits;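 active = membrane potential signal shifting up or down by more than 3 SD of buffer-only wells, on both duplicate plates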
HEK293 MPD ctr-2 = parental HEK293 membrane potential modulation, confirmation, counter-screen for TRPC6 modulator project, cell-based. shares compounds with TRPC6 inh. membrane potential dye fluorescence. membrane potential signal change, % at 10 µM. 2,400 compounds, 51% hits. AID 488924, 2010;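 active = membrane potential signal moves up or down beyond 5 SD from buffer-only wells, on both duplicate plates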
HEK293 MPD ctr 2-2 = parental HEK293 nonspecific activity of TRPC6 modulators, second screen. inhibition, % at 10 µM. shares compounds with TRPC6 inh. AID 488926. membrane potential dye fluorescence; after compound, maximal acetylcholine stimulation. 2,400 compounds, 14% hits;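 active = membrane potential signal drops by more than 5 SD from the mean control signal, in both duplicate plates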
TRPC4 ctr mod = TRPC4 modulation by TRPC6 hit compounds, confirmation, selectivity assay for TRPC6 modulator project, cell-based, HEK293 TRPC4/mu-opioid, membrane potential dye, mouse; membrane potential fluorescence; AID 488927, 2010; 2,400 compounds, 69% hits; percent change from control (negative = decrease, positive = increase), % at 10 µM; shares compounds with TRPC6 inh;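 active = membrane potential signal moved up or down beyond 5 SD of buffer control wells, in both duplicate plates, actives on both sides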
TRPC4 ctr inh 2 = second selectivity test of TRPC6 modulators against mouse TRPC4 | shares compounds with TRPC6 inh | HEK293 TRPC4/mu-opioid, membrane potential dye fluorescence; stimulated with maximal-effect DAMGO | inhibition, % at 10 µM | 2,400 compounds, 55% hits | AID 488928;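 active = drop in membrane potential signal beyond 5 SD of the control wells in both duplicate plates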;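 also: TRPC4 counter screen for TRPC6 hits run under conditions tuned for TRPC6 not TRPC4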
TRPC6 block conf = mouse TRPC6 channel inhibitors, confirmation, HEK293 cells, membrane potential dye, duplicate | shares compounds with TRPC6 inh | ACh-evoked depolarization | inhibition, % at 10 µM | 3,300 compounds, 43% hits;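 active = fluorescence ratio falls more than 5 SD below the full-stimulation control mean, in both duplicate runs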;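 also: integrated fluorescence ratio of peak minus minimum over baseline after agonist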
TRPC6 act confirm = mouse TRPC6 channel activators, confirmation, HEK293 cells, membrane potential dye, duplicate; HEK293-TRPC6 membrane potential dye fluorescence, FDSS; shares compounds with TRPC6 inh; 2,800 compounds, 11% hits; activation, % at 10 µM;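 active = ratio signal rise beyond 5 SD above unstimulated control wells' mean, seen in both duplicate runs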
Hits are given with their value.

O=C(Nc1ccc(N2CCCC2)cc1)c1ccc(Br)o1 was read as TRPC4 block inactive, TRPC6 inh inactive, TRPC4 agonist inactive, TRPC6 act inactive and TRPC4 potent inactive.
`Cc1ccc(N=C2C(=O)Nc3ccccc32)cc1` gave TRPC4 block inactive, TRPC6 inh inactive, TRPC4 agonist inactive, TRPC6 act inactive and TRPC4 potent inactive.
CSc1ccc2c(c1)N(CCC1CCCCN1C)c1ccccc1S2 (stereo not given) was read as TRPC4 block inactive, TRPC6 inh -6, TRPC4 agonist inactive, TRPC6 act inactive, TRPC4 potent inactive, HEK293 MPD ctr-2 inactive, HEK293 MPD ctr 2-2 59%, TRPC4 ctr mod inactive, TRPC4 ctr inh 2 85%, TRPC6 block conf 67% and TRPC6 act confirm inactive.
CCCCOc1ccccc1NC(=O)CSc1nnnn1C(C)(C)C was read as TRPC4 block inactive, TRPC6 inh inactive, TRPC4 agonist inactive, TRPC6 act 12, TRPC4 potent inactive, HEK293 MPD ctr-2 187%, HEK293 MPD ctr 2-2 inactive, TRPC4 ctr mod 38%, TRPC4 ctr inh 2 inactive and TRPC6 act confirm 114%.
`O=C(CCc1cn2ccccc2n1)NC1CCCc2c1cnn2-c1ccccc1F` (stereo not given) gave TRPC4 block inactive, TRPC6 inh inactive, TRPC4 agonist inactive, TRPC6 act inactive and TRPC4 potent inactive.
`COc1cc(-c2c(C#N)c(N)nc3[nH]c(=S)[nH]c(=O)c23)ccc1O` gave TRPC4 block inactive, TRPC6 inh inactive, TRPC4 agonist inactive, TRPC6 act inactive and TRPC4 potent inactive.
`COc1ccc(/C=C2\SC(=NCc3ccccc3)NC2=O)cc1` gave TRPC4 block inactive, TRPC6 inh -6.2, TRPC4 agonist inactive, TRPC6 act inactive, TRPC4 potent inactive, HEK293 MPD ctr-2 inactive, HEK293 MPD ctr 2-2 inactive, TRPC4 ctr mod inactive, TRPC4 ctr inh 2 inactive, TRPC6 block conf inactive and TRPC6 act confirm inactive.
`Oc1c(C=C2N=c3ccccc3=N2)sc(=S)n1-c1ccccc1` gave TRPC4 block inactive, TRPC6 inh inactive, TRPC4 agonist inactive, TRPC6 act inactive and TRPC4 potent inactive.
Cc1ccc(C(=O)Nc2c(-c3cccs3)nc3cc(C)ccn23)cc1 was read as TRPC4 block inactive, TRPC6 inh inactive, TRPC4 agonist inactive, TRPC6 act inactive and TRPC4 potent inactive.
`COc1cc(/C=C/C(=O)c2ccc3c(c2)OCCO3)cc(Br)c1OCC(=O)N(C)C` gave TRPC4 block inactive, TRPC6 inh inactive, TRPC4 agonist inactive, TRPC6 act 13, TRPC4 potent inactive, HEK293 MPD ctr-2 126%, HEK293 MPD ctr 2-2 inactive, TRPC4 ctr mod 27%, TRPC4 ctr inh 2 inactive, TRPC6 block conf inactive and TRPC6 act confirm 51%.
Cc1cc(Nc2ccc([N+](=O)[O-])cc2)c2ccccc2n1 was read as TRPC4 block inactive, TRPC6 inh inactive, TRPC4 agonist inactive, TRPC6 act inactive and TRPC4 potent inactive.
Screening Cc1cc(N)c(C)c([N+](=O)[O-])c1C returned TRPC4 block inactive, TRPC6 inh inactive, TRPC4 agonist inactive, TRPC6 act inactive and TRPC4 potent inactive.
CCOC(=O)c1ccc(NC(=O)CCC2COc3ccccc3O2)cc1 (stereo not given) was read as TRPC4 block inactive, TRPC6 inh inactive, TRPC4 agonist inactive, TRPC6 act 20.1, TRPC4 potent inactive, HEK293 MPD ctr-2 inactive, HEK293 MPD ctr 2-2 inactive, TRPC4 ctr mod inactive, TRPC4 ctr inh 2 inactive and TRPC6 act confirm 135.5%.
Cc1cc(C)n(-c2ccc(S(=O)(=O)N3CCCC3)cc2[N+](=O)[O-])n1 was read as TRPC4 block inactive, TRPC6 inh inactive, TRPC4 agonist inactive, TRPC6 act inactive and TRPC4 potent inactive.
COc1ccc(CN(C(=O)c2cc(=O)c3cc(C)cc(C)c3o2)C2CCS(=O)(=O)C2)cc1 (stereo not given) was read as TRPC4 block inactive, TRPC6 inh inactive, TRPC4 agonist inactive, TRPC6 act inactive and TRPC4 potent inactive.
For Cc1ccc(NC(=O)CC(O)(C(F)(F)F)C(F)(F)F)c(Br)c1 the results were TRPC4 block inactive, TRPC6 inh -6.1, TRPC4 agonist inactive, TRPC6 act inactive, TRPC4 potent inactive, HEK293 MPD ctr-2 inactive, HEK293 MPD ctr 2-2 inactive, TRPC4 ctr mod inactive, TRPC4 ctr inh 2 inactive and TRPC6 block conf inactive.

Assay outcomes deposited in PubChem BioAssay by Johns Hopkins Ion Channel Center.
